Source: ChEMBL document CHEMBL4130342, “New semi-synthetic analogs of oleuropein show improved anticancer activity in vitro and in vivo” (Eur J Med Chem, 2017)

Legend:
B16-F1 [1] = assay: Antiproliferative activity against mouse B16-F1 cells after 72 hrs by MTT reduction assay; type: functional, cell-based; conditions: B16-F1, 72 h
Method in brief: (§1)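 MTT reduction assay; adherent lines left to adhere overnight, suspension lines (HL-60, K562) seeded on the day. […] Incubation was 72 h at 37°C, with MTT added for the last 4 h. OD read at 545 nm (reference 690 nm). IC50 from 100(A0-A)/A0=50; means ± SD of 3 independent experiments.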

B16-F1 [2] = assay: Induction of apoptosis in mouse B16-F1 cells assessed as early apoptotic cells at 283.90 uM after 24 hrs by propidium iodide staining-based flow cytometric method (reference value: 0.5%); type: functional
B16-F1 [3] = assay: Induction of apoptosis in mouse B16-F1 cells assessed as late apoptotic cells at 283.90 uM after 72 hrs by propidium iodide staining-based flow cytometric method (reference value: 1.4%); type: functional
Mus musculus [4] = assay: Toxicity in C57BL/6 mouse allografted with mouse B16-F1 cells assessed as effect on mouse survival at 600 ug, ip administered every other day up to day 29; type: organism-based; conditions: in vivo
Method in brief: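 Male C57BL/6 mice (6-8 wk) were injected sc with 10⁵ B16.F1 cells on day 0. From day 11 they received ip doses in 200 µL PBS every other day, 8 doses in total, with PBS controls. Tumors were caliper-measured every two days and the animals monitored to day 29 for signs of toxicity. Groups of 5.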

B16-F1 [5] = assay: Induction of apoptosis in mouse B16-F1 cells assessed as early apoptotic cells at 283.90 uM after 48 hrs by propidium iodide staining-based flow cytometric method (reference value: 0.2%); type: functional
PBMC [6] = assay: Induction of apoptosis in human PBMC assessed as necrotic cells at 600 ug/ml after 24 hrs by propidium iodide staining-based flow cytometric method (reference value: 1%); type: cell-based
PBMC [7] = assay: Induction of apoptosis in human PBMC assessed as early apoptotic cells at 150 ug/ml after 24 hrs by propidium iodide staining-based flow cytometric method (reference value: 0.1%); type: cell-based
PBMC [8] = assay: Induction of apoptosis in human PBMC assessed as necrotic cells at 500 ug/ml after 24 hrs by propidium iodide staining-based flow cytometric method (reference value: 1%); type: cell-based
MCF7 = assay: Antiproliferative activity against human MCF7 cells after 72 hrs by MTT reduction assay; type: functional, cell-based; conditions: MCF7, 72 h; method in brief: as §1
SK-BR-3 = assay: Antiproliferative activity against human SKBR3 cells after 72 hrs by MTT reduction assay; type: functional, cell-based; conditions: SK-BR-3, 72 h; method in brief: as §1
B16-F1 [9] = assay: Induction of apoptosis in mouse B16-F1 cells assessed as necrotic cells at 283.90 uM after 24 hrs by propidium iodide staining-based flow cytometric method (reference value: 0.4%); type: functional
Mus musculus [10] = assay: In vivo induction of tumor-reactive immune response in C57BL/6 mouse allografted with mouse B16-F1 cells assessed as splenocyte-mediated NK-sensitive mouse YAC-1 cell lysis at 300 ug, ip administered every other day up to day 29 measured on day 29 post last dose by flow cytometric method (reference value: 1.2 to 1.7); type: functional
Method in brief: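 Male C57BL/6 mice (6-8 wk) were injected sc in the right flank with 10⁵ B16.F1 cells in PBS on day 0. From day 11, when tumors were palpable, they received ip doses in 200 µL PBS every other day (8 doses; 5 mice/group). On day 29, splenocytes were co-cultured unstimulated with targets at E:T 100:1 for 6 h at 37°C. CD107a/b MFI was read by flow cytometry, 2 mice/group tested individually.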

With C/C=C1/[C@H](O[C@@H]2O[C@H](CO)[C@@H](O)[C@H](O)[C@H]2O)OC=C(C(=O)OC)[C@H]1CC(=O)OCCc1ccc(O)c(O)c1 [OLEUROPEIN] the IC50 (B16-F1 [1]) was 284 µM, the Activity (B16-F1 [2]) was 9.3% and the Activity (B16-F1 [3]) was 15.5%. For the same molecule, the Activity (Mus musculus [4]) was “Non-Toxic”, the Activity (B16-F1 [5]) was 13.6% and the Activity (PBMC [6]) was 16.4%. The Activity (PBMC [7]) was 0.8%, the Activity (PBMC [8]) was 10.3% and the IC50 (MCF7) was 162 to 170 µM. The IC50 (SK-BR-3) was 160 µM, the Activity (B16-F1 [9]) was 2.1% and the Flu intensity (Mus musculus [10]) was 2.3 - 2.7.
